Data from ChEMBL document CHEMBL1909512, “Indolin-2-one p38α inhibitors III: bioisosteric amide replacement” (Bioorg Med Chem Lett, 2011).

What was measured:
Blood = experiment: Inhibition of LPS-induced TNFalpha release in human whole blood after 24 hrs by ELISA; format: functional, tissue-based
[1] = target: Mitogen-activated protein kinase 14 (Homo sapiens, UniProt Q16539)
Liver microsomes [2] = experiment: Metabolic stability in human liver microsomes in absence of NADPH; format: ADME, Microsome
Liver microsomes [3] = experiment: Metabolic stability in rat liver microsomes in absence of NADPH; format: ADME, Microsome
[4] = Metabolic stability in rat liver microsomes assessed as compound turnover at 5 uM after 30 mins in presence of NADPH; format: ADME, Microsome; details: read-out: Drug metabolism
Summary of the method: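 5 µM test compound incubated with rat or human hepatic microsomes (1 mg/mL) plus NADPH for 30 min at 37 °C; result given as % turnover.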

[5] = Metabolic stability in human liver microsomes assessed as compound turnover at 5 uM after 30 mins in presence of NADPH; format: ADME, Microsome; details: read-out: Drug metabolism
Liver microsomes [6] = experiment: Metabolic stability in human liver microsomes assessed as compound turnover at 5 uM after 30 mins in absence of NADPH; format: ADME, Microsome; details: 0.5 h
[7] = Apparent passive permeability from apical to basolateral side of the human Caco2 cells at 12.5 uM; format: ADME, cell-based; details: Caco-2
Summary of the method: (§1)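 Passive permeability across Caco-2 monolayer measured with 12.5 µM test compound in both directions (apical-to-basal and basal-to-apical); Papp reported in 10^-6 cm/s.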

[8] = Apparent passive permeability from basolateral to apical side of the human Caco2 cells at 12.5 uM; format: ADME, cell-based; details: Caco-2; summary of the method: as §1
CHO = experiment: Cytotoxicity against CHO cells at 200 uM; format: cell-based, Cricetulus griseus; details: chinese hamster

Mitogen-activated protein kinase 14, sequence (Q16539 whole entry): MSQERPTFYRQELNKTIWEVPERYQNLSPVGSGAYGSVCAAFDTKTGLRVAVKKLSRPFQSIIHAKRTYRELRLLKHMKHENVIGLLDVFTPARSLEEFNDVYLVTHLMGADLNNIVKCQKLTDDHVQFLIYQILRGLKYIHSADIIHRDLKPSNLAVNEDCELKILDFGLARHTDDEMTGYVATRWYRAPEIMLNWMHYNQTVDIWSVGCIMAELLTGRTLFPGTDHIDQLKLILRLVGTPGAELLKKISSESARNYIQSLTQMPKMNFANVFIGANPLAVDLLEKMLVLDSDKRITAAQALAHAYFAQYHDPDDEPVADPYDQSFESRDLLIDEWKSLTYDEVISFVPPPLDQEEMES

SMILES | IC50 (Blood) | IC50 [1] | also measured
Cc1ccn2c(N)nnc2c1-c1ccc2c(c1)NC(=O)C21CCCC1 | 2.11 µM | 0.034 µM | 
Cc1ccc2c(NC3CC3)noc2c1-c1ccc2c(c1)NC(=O)C21CCC(F)(F)CC1 | 0.0107 µM |  | metabolised at 0.5 h, 5 µM [4]: 25%; metabolised at 0.5 h, 5 µM [5]: 32%; Stability (Liver microsomes [6]): Stable; Papp A→B at 12.5 µM [7]: 10 ×10⁻⁶ cm/s; Papp B→A at 12.5 µM [8]: 4 ×10⁻⁶ cm/s; Activity (CHO): 56%
Cc1nnc(-c2ccc(C)c(-c3ccc4c(c3)NC(=O)C4(C)C)c2)[nH]1 |  | 0.087 µM | 
Cc1ncc(-c2ccc(C)c(-c3ccc4c(c3)NC(=O)C43CCOCC3)c2)[nH]1 |  | 0.88 µM | Stability (Liver microsomes [2]): Stable; Stability (Liver microsomes [3]): Stable
Cc1ccc2c(NC3CC3)noc2c1-c1ccc2c(c1)NC(=O)C21CCCC1 | 0.002 µM |  | 
Cc1ccc2c(N)noc2c1-c1ccc2c(c1)NC(=O)C2(C)C | 0.731 µM |  | 
O=C1Nc2cc(-c3cccc4c(NC5CC5)noc34)c(Cl)cc2C12CCCC2 | 0.438 µM |  | 

Continued, in another order:

IC50 (Blood) | IC50 [1] | SMILES | also measured
 | 0.173 µM | Cc1cnc(-c2ccc(C)c(-c3ccc4c(c3)NC(=O)C43CCOCC3)c2)[nH]1 | Stability (Liver microsomes [2]): Stable; Stability (Liver microsomes [3]): Stable
 | 0.135 µM | Cc1ccc(-c2nnc(C3CC3)[nH]2)cc1-c1ccc2c(c1)NC(=O)C21CCCC1 | 
0.253 µM |  | Cc1ccc(-c2ncn[nH]2)cc1-c1ccc2c(c1)NC(=O)C21CCCC1 | 
0.624 µM |  | Cc1nnc(-c2ccc(C)c(-c3ccc4c(c3)NC(=O)C43CCC3)c2)[nH]1 | 
